Published values pooled from the literature.
Protocols differ between the studies behind these lines.
Target: Myosin light chain kinase 2, skeletal/cardiac muscle (MYLK2, Homo sapiens, UniProt Q9H1R3)

| Structure (SMILES) | test | setting | remaining binding [%] |
| --- | --- | --- | --- |
| c1cnn2ncc(-c3ccnc(N4CCC45COC5)n3)c2c1 | binding | 1 µM | 77 |
| O=C(NCC1CCOCC1)c1n[nH]cc1NC(=O)c1c(F)cccc1F | binding, competition with immobilised ligand | 1 µM | 100 |
| Cc1cnn2ncc(-c3ccnc(N(C)C)n3)c2c1 | binding | 1 µM | 100 |
| COc1cnc(Nc2cccc(S(N)(=O)=O)c2)nc1N1CCN(c2ccccc2)C(=O)C1 | binding, competition with immobilised ligand | 1 µM | 100 |
| COc1ccc2cc(OCC3(C(=O)O)CN(C(=O)c4ccc(F)cc4)C3)ccc2c1 | cell-free assay, competition with immobilised ligand | 1 µM | 100 |
| COc1cnc(Nc2cccc(S(N)(=O)=O)c2)nc1N1CCN(c2ccccc2)CC1 | binding, competition with immobilised ligand | 1 µM | 100 |
| CN(C)c1nccc(-c2cnn3ncccc23)n1 | binding | 1 µM | 100 |
| O=C(c1ccc(Nc2ncc(Cl)c(-c3ccc(Cl)s3)n2)cc1)N1CCC(N2CCCC2)CC1 | binding, competition with immobilised ligand | 1 µM | 2.4 |
| Cc1c(C(=O)O)cc(-c2ccc(C3CCNCC3)cc2)c2ccc(-c3ccc(C(F)(F)F)cc3)cc12 | binding, competition with immobilised ligand | 1 µM | 100 |
| O=C(c1ccc(Nc2ncc(Cl)c(-c3cc4ccccc4s3)n2)cc1)N1CCC(N2CCCC2)CC1 | binding, competition with immobilised ligand | 1 µM | 1.2 |
| N[C@H]1CCN(c2nccc(-c3cnn4ncccc34)n2)C1 | binding | 1 µM | 92 |
| CN(C)CC#Cc1ccc(OCCCc2sc(N3CCc4cccc(C(=O)Nc5nc6ccccc6s5)c4C3)nc2C(=O)O)c(F)c1 | cell-free assay, competition with immobilised ligand | 1 µM | 100 |
| CCN1CCN(Cc2ccc(C(=O)Nc3ccc(C)c(Oc4ccc5c(c4)CC(=O)N5)c3)cc2C(F)(F)F)CC1 | binding, competition with immobilised ligand | 1 µM | 100 |
| C=CC(=O)N1CCC(C(=O)NCC(=O)N2CCN(c3nc(-c4cnc(N)nc4C(F)F)nc(N4CCOCC4)n3)CC2)CC1 | binding, competition with immobilised ligand | 1 µM | 97 |
| C[C@@H]1CCN(c2nccc(-c3cnn4ncccc34)n2)C1 | binding | 1 µM | 86 |
| O=C(N1CCS(=O)(=O)CC1)N1C[C@H](c2ccc(OC(F)(F)F)cc2)C[C@H](c2nc(C3CC3)no2)C1 | cell-free assay, competition with immobilised ligand | 1 µM | 100 |
| O=C(NCCCN1CCOCC1)c1ccc(Nc2ncc(Cl)c(-c3ccc(Cl)s3)n2)cc1 | binding, competition with immobilised ligand | 1 µM | 12 |
| CS(=O)(=O)c1cc(C2(NC(=O)c3cncc4c3cnn4-c3ccc(F)cc3)CC2)ccn1 | cell-free assay, competition with immobilised ligand | 1 µM | 100 |
| COc1ncc2cc3ccccc3nc2c1C#N | binding, competition with immobilised ligand | 5 µM | 84 |
| CN(CCCC(F)(F)F)c1nccc(-c2cnn3ncccc23)n1 | binding | 1 µM | 98 |
| COc1cc(-c2cn(C3CCc4c(F)cccc4N(CC(F)(F)F)C3=O)nn2)ccc1-n1cnc(C)c1 (stereo not drawn) | cell-free assay, competition with immobilised ligand | 1 µM | 100 |
